From article PMC2709489 (Nature biotechnology, 2009)
Where two headings read alike, the source gives them in different places.

What was measured:
[1] = biological target: mouse brain serine hydrolases (Homo sapiens, UniProt O75884); assay type: biochemical
RBBP9 [2] = biological target: T1, RBBP9 (Homo sapiens, UniProt O75884); assay type: biochemical
[3] = tested on: endogenous GSTO1 and other SE-rhodamine targets; assay type: biochemical, human
GSTO1 [4] = biological target: T2, GSTO1 (Homo sapiens, UniProt P78417); assay type: biochemical
T2 sequence (P78417 1-241): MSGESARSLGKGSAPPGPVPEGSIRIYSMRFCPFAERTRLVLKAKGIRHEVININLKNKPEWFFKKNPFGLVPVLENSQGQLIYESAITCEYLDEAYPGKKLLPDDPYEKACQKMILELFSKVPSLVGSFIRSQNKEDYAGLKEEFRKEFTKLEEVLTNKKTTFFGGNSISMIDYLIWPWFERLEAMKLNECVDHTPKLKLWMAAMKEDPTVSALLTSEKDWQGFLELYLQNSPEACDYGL

RBBP9 [5] = biological target: T1, RBBP9; test: Gel-based competitive ABPP of RBBP9 with varying Pluronic F-127; assay type: biochemical; settings: compound 5 at 10 and 20 µM, emetine 20 µM; 400 nM RBBP9
RBBP9 [6] = biological target: T1, RBBP9; test: Reversibility of RBBP9 inhibition by gel filtration; assay type: biochemical; settings: emetine 500 μM or compound 2 50 μM, 30 min, then Sephadex G-25M
GSTO1 [7] = biological target: T2, GSTO1; test: Reversibility of GSTO1 inhibition by gel filtration; assay type: biochemical; settings: 6 and 9 at 280 μM, 7 and 8 at 28 μM, 30 min, then Sephadex G-25M
How it was run: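 Recombinant GSTO1 (2 μM) was incubated 30 min with DMSO or test compound, then split. One portion was labeled directly with SE-rhodamine. The other was passed over a Sephadex G-25M gel-filtration column before SE-rhodamine labeling. Both were resolved by SDS-PAGE with in-gel fluorescence read-out.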

T1 sequence (O75884 whole entry): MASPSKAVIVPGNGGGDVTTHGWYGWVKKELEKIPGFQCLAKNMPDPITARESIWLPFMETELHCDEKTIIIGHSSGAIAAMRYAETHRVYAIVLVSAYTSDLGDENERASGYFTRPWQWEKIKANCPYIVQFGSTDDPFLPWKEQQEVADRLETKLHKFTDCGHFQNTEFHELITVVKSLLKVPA
Chain of mouse brain serine hydrolases (O75884 whole entry): as above

Structure (SMILES): CC[C@H]1CN2CCc3cc(OC)c(OC)cc3[C@@H]2C[C@@H]1C[C@H]1NCCc2cc(O)c(OC)cc21 [1a, Cephaeline]
- inhibition of RBBP9 by emetine analogues (competitive ABPP) [1]: inhibited RBBP9, albeit with reduced potency relative to emetine

Structure (SMILES): CCC1=C(C[C@H]2NCCc3cc(OC)c(OC)cc32)C[C@H]2c3cc(OC)c(OC)cc3CCN2C1 [1b, Dehydroemetine]
- inhibition of RBBP9 (RBBP9 [2]): failed to inhibit RBBP9

Structure (SMILES): CC[C@H]1CN2CCc3cc(OC)c(OC)cc3[C@@H]2C[C@@H]1C[C@H]1NCCc2c1[nH]c1ccc(O)cc21 [1c, Tubulosine]
- inhibition of RBBP9 by emetine analogues (competitive ABPP) [1]: inhibited RBBP9, albeit with reduced potency relative to emetine

Structure (SMILES): CC[C@H]1CN2CCc3cc(OC)c(OC)cc3[C@@H]2C[C@@H]1C[C@H]1NCCc2cc(OC)c(OC)cc21 [Compound 1, Emetine]
- effect on other SE-rhodamine targets in MDA-MB-231 proteome ([3]; 20 μM): did not inhibit the labeling of GSTO1 or any of the other SE-rhodamine targets
- inhibition of GSTO1 in MDA-MB-231 proteome ([3]; 20 μM): did not inhibit the labeling of GSTO1
- block of probe labeling of GSTO1 (FluoPol) (GSTO1 [4]): did not block probe labeling of GSTO1
- effect of Pluronic F-127 on inhibitory activity (RBBP9 [5]): did not diminish the inhibitory activity
- reversibility of RBBP9 inhibition (RBBP9 [6]): reversible

Structure (SMILES): COc1ccc2[nH]c([S+]([O-])Cc3ncc(C)c(OC)c3C)nc2c1 (stereo not drawn) [Compound 6, omeprazole]
- inhibition of GSTO1 in MDA-MB-231 proteome ([3]; 1 μM): lost
- inhibition of GSTO1 in MDA-MB-231 proteome ([3]; 20 μM): considerably less potent
- reversibility of GSTO1 inhibition (GSTO1 [7]): reversible

Structure (SMILES): CO[C@H]1/C=C/O[C@@]2(C)Oc3c(C)c(O)c4c(O)c(c(/C=N/N5CCN(C)CC5)c(O)c4c3C2=O)NC(=O)/C(C)=C\C=C\[C@H](C)[C@H](O)[C@@H](C)[C@@H](O)[C@@H](C)[C@H](OC(C)=O)[C@@H]1C [Compound 9, rifampicin]
- inhibition of GSTO1 in MDA-MB-231 proteome ([3]; 1 μM): lost
- inhibition of GSTO1 in MDA-MB-231 proteome ([3]; 20 μM): considerably less potent
- reversibility of GSTO1 inhibition (GSTO1 [7]): reversible

Structure (SMILES): N[C@@H](CCC(=O)N[C@@H](CS)C(=O)NCC(=O)O)C(=O)O [glutathione]
- block of probe labeling of GSTO1 (FluoPol) (GSTO1 [4]): No labeling
